Assay [1] addresses SH3 domain of Abl (AblSH3) (Homo sapiens, UniProt P00519). The experiment in a line: Fluorescence titration binding of synthetic MED25 peptides to Abl SH3.
Assay [2] deals with SH3 domain of the Src-family kinase Lck (LckSH3) (Homo sapiens, UniProt P06239). As to the kind of experiment: Fluorescence titration binding of synthetic MED25 peptides to Lck SH3.
Assay [3] relates to SH3 domain of the Src-family kinase Lck (LckSH3). The assay is described as above. As to conditions: AblSH3 vs LckSH3.
The test system of another assay is Med25 expression. As to the kind of experiment: Med25 qRT-PCR expression in sciatic nerve of treated Pmp22 transgenic. In kind it is in vivo, rat. The gist of the method:
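Pmp22-transgenic rats received a progestin diet (20 mg/kg), a progesterone-receptor antagonist, or placebo (12, 12 and 8 animals). RNA was Trizol-extracted from sciatic nerve. Med25 was quantified by TaqMan qRT-PCR with unlabelled forward/reverse primers and a 5′-FAM probe, in triplicate, normalised to 18S rRNA run in parallel. Runs were repeated with GAPDH as the internal control.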
Background: Quantitative PCR measures a nucleic acid by following its amplification.

Another assay relates to Pmp22 expression. The following applies: peripheral nerves of Pmp22 transgenic rats; ref [31]; cited from earlier work.
A further assay concerns Pmp22 transgenic rats. As to conditions: progesterone antagonist, ref [31]; cited from earlier work.

The values below come from PMC2847151 (Neurogenetics, 2009).

In general, Kd refers to the constant that tells how readily two partners part at equilibrium.

Chain of SH3 domain of Abl (AblSH3) (P00519 61-121 limits assumed): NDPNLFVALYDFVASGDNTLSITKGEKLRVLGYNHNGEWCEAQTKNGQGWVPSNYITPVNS
Chain of SH3 domain of the Src-family kinase Lck (LckSH3) (Homo sapiens, UniProt P06239) (P06239 61-121 limits assumed): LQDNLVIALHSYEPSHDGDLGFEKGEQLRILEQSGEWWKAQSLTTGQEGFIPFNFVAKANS

For the compound “Ac-QLPPGPPGVPKPPPAS-NH2 [mutant, Ac-QLPPGPPGVPKPPPAS-CONH2]”, the Kd in assay [1] came out at 2.91 ± 0.66 µM; in assay [2], 5.38 ± 1.05 µM. In addition, in assay [1] (mutant vs wild-type peptide), the “affinity for Abl SH3, effect of mutation” value was “almost unaltered by the mutation”. Besides, the “binding affinity Abl SH3 compared with Lck SH3 (specificity)” value in assay [3] is on record as “very similar affinity”.
Take “Ac-QLPPGPPGAPKPPPAS-NH2 [wild-type MED25, Ac-QLPPGPPGAPKPPPAS-CONH2]”: in assay [3], the “binding affinity Abl SH3 compared with Lck SH3 (specificity)” value is reported as “significantly stronger to Abl than to Lck”.
Consider `CN(C)c1ccc([C@H]2C[C@]3(C)[C@@H](CC[C@]3(O)CCCO)[C@@H]3CCC4=CC(=O)CCC4=C32)cc1` [onapristone], for which the “Med25 expression after treatment” value with Med25 expression (Pmp22^++/+ rats, onapristone) is on record as “no significant reducing effect”. The Pmp22 expression entry in the assay with Pmp22 expression is “decreases its expression”. In addition, the phenotype result in the assay with Pmp22 transgenic rats is recorded as “improvement of the phenotype”.
For the compound `CC(=O)[C@H]1CC[C@H]2[C@@H]3CCC4=CC(=O)CC[C@]4(C)[C@H]3CC[C@]12C` [progesterone], in the assay with Med25 expression (Pmp22^++/+ male rats, progesterone 20 mg/kg diet), the “Med25 expression after treatment” value is “further increase of the Med25 expression”. Besides, the Pmp22 expression entry in the assay on Pmp22 expression is listed as “increases Pmp22 expression”.
